# Screening data from PubChem.
# PRMT1 FP inh: blocks human protein arginine methyltransferase 1. recombinant PRMT1, activity-based probe fluorescence polarization. Q99873. inhibition, % at 2.79 µM. 1.3% of 370,000 active;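 active = inhibition above about 21% made by adding two undisclosed values, limit read from the data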
# LEDGF integ inh: blocks HIV-1 LEDGF/p75-dependent DNA integration. TR-FRET IN-LEDGF/p75 DNA integration, Eu/Cy5. inhibition, % at 3.7 µM. 0.64% of 370,000 active. AID 743269;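 active = inhibition above the screen-wide mean plus 3 SD, cut at about 13% in these data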;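 also: signal is the Cy5 over europium emission ratio at 671 and 618 nm; 0% = plate median of compound wells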
# MBD2 DNA inh: MBD2-methylated oligo binding inhibition; 0.31% of 370,000 active; TR-FRET, MBD2 binding to methylated oligonucleotide; inhibition, % at 4.4 µM; Q9UBB5; in the data active = inhibition above about 13%
# ABHD5 PLIN5 PPI: blocks binding of human ABHD5 to perilipin-5; inhibition, % at 4 µM; Q00G26+Q8WTS1; 0.78% of 360,000 active; AID 602281; Split G. princeps luciferase complementation, luminescence, 4 h;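 active = inhibition above the mean inhibition across every tested compound plus 3 SD, cut at about 22% in these data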;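 also: 0% = DMSO only wells and the 100% control is not disclosed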
# UHRF1 MBD2 ctr: UHRF1 methyl-DNA binding inhibition. 0.75% of 370,000 active. AID 687016. UHRF1 binding to methylated oligo, TR-FRET. inhibition, % at 4.4 µM; in the data active = inhibition above about 21%;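 also: UHRF1 SRA domain binding a hemimethylated CpG hairpin DNA probe; 0% = median of test compound wells and 100% = reference inhibitor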
# RBBP9 inh: human RBBP9 hydrolase inhibition. inhibition, % at 7.94 µM. 0.2% of 220,000 active. O75884. AID 1515. recombinant RBBP9, FP-Rh probe fluorescence polarization;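 active = inhibition above the campaign mean of all tested compounds plus 3 SD, cut at about 14% in these data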;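 also: plate controls were DMSO wells with RBBP9 for no effect and wells lacking RBBP9 protein for full effect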
#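 Test system – recombinant human RBBP9 · Input – RBBP9 2.5 µM in dispensing solution, pre-mixing · Medium – Tris buffer pH 8.0, NaCl, Pluronic · Schedule – preincubation 30 min plus labeling 45 min at 25 °C · Measured by – fluorescence polarization · Measure – % inhibition · Controls – DMSO and no-protein wells · Replicates – one well per compound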
# PRMT1 confirm: confirmation of human PRMT1 inhibitors; inhibition, % at 2.79 µM; recombinant His-PRMT1, activity-based probe fluorescence polarization; 42% of 3,300 active; shares compounds with PRMT1 FP inh; AID 687036;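 active = mean inhibition across replicates above the hit cutoff derived for the earlier primary screen, cut at about 22% in these data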
# An asterisk follows results filed as active; . = no result given; ! = not active in a repeat. Compounds with a hit are over-represented: about 3.1% of the library has one in this group of screens.
SMILES,PRMT1 FP inh,LEDGF integ inh,MBD2 DNA inh,ABHD5 PLIN5 PPI,UHRF1 MBD2 ctr,RBBP9 inh,PRMT1 confirm
COc1ccc(C(=O)N/N=C/c2sc3ccccc3c2O)cc1,.,.,.,-10,.,-8,.
CC1(C)Cc2c(C#N)c(N3CCN(C(=O)c4ccco4)CC3)nc(-c3ccco3)c2CS1,-2,1,-9,4,-2,2,.
O=C(Nc1nccs1)C(Br)C(Br)c1ccccc1 (stereo not drawn),65*,5,-6,15,0,.,59*
O=C(O)CCCCN1C(=O)C=CC1=O,77*,7,-2,.,0,.,95*
O=C(NCc1ccc(Cl)cc1)OCCN1C(=O)CCC12CCC(c1ccccc1)CC2 (stereo not drawn),-1,-3,-1,.,0,.,.
O=C(CSc1ccc(-c2ccco2)nn1)Nc1ccc(F)cc1F,34*,4,-3,9,-5,.,3
O=C1/C(=C/c2ccco2)SC(=S)N1CCC(=O)N1CCCCC1CCO (stereo not drawn),26*,13,5,-1,12,.,1
COc1cccc(CN(C)C(=O)[C@H]2O[C@@H](n3cnc4c(=O)[nH]c(N)nc43)[C@H](O)[C@@H]2O)c1,-3,2,-7,.,-1,.,.
Clc1ccc(N=c2ssnc2Cl)cc1,73*,1,3,1,-8,-4,93*
CN(C)/C=C1\C=C2C(=O)c3ccccc3N2C1=O,111*,2,-13,1,-38,11,54*
CN(C)c1ccc(-c2nnc(-c3cccs3)o2)cc1,1,-1,3,6,-1,-6,.
O=C1CC(N2CCC(O)(c3ccc(Cl)cc3)CC2)C(=O)N1Cc1ccc(N2CCCC2=O)cc1 (stereo not drawn),63*,0,-3,7,-4,-12,4
C=CCN1C(=O)[C@@H](CC(=O)NCc2ccc(C)o2)[C@]2(C(=O)OCC)CCCCC/C=C/12,6,-4,-5,.,14,.,.
COc1ccc(C(=O)CSC#N)cc1OC,41*,3,-3,-19,-3,-7,23*
O=C(c1ccccc1)c1ccc(O)cc1O,73*,0,3,-1,-13,-9,42*
O=[N+]([O-])c1ccc(O)c(N=Cc2sc3ccccc3c2O)c1,66*,-9,-8,-5,4,-1,45*
COCOCCn1cc(CN2CCS(=O)(=O)N(Cc3ccc(-c4ccncc4)cc3)C(C(C)C)C2=O)nn1 (stereo not drawn),-6,-1,-1,-3,-1,.,.
O=C(CC1SC(=O)N(c2ccccc2)C1=O)Nc1ccc(Cl)cc1 (stereo not drawn),26*,-5,2,-18,0,-4,92*
CC(=O)C1=C(C)N(Cc2ccc(F)cc2)C(=S)NC1c1ccc(Br)cc1 (stereo not drawn),-1,1,2,.,-1,.,.
COC(=O)C1CN(Cc2ccc(F)cc2)CCS(=O)(=O)N1Cc1ccc(OC)cc1 (stereo not drawn),4,-1,1,.,3,.,.
COCc1cc(N2CCNC[C@H]2C)ccc1N1C[C@@H](C)O[C@@H](C)C1,1,2,-2,.,2,.,.
CN1CCC2(CC1)C1CN(C)CC=C1C(C#N)=C(N)C2(C#N)C#N (stereo not drawn),40*,-4,-11,-7,-8,13,22*!
COC(=O)[C@]12C[C@H](CC(=O)N3CCC(c4ccccc4)CC3)C(=O)N(Cc3ccc(Cl)cc3Cl)C1=C[C@H](C(C)(C)C)O[C@@H]2C,-1,0,-7,.,-4,.,.
O=c1[nH]c2cc3c(cc2cc1CN(Cc1cccs1)Cc1nnnn1Cc1ccco1)OCCO3,58*,12,-2,11,-3,-1,33*
CN1CC=C(c2ccc(C(F)(F)F)cc2)N(c2ccc(Br)cc2)C1=O,-3,4,-6,.,4,.,.
SMILES,PRMT1 FP inh,LEDGF integ inh,MBD2 DNA inh,ABHD5 PLIN5 PPI,UHRF1 MBD2 ctr,RBBP9 inh,PRMT1 confirm
Nc1cccnc1Sc1cc(Cl)cc(Cl)c1,62*,4,-13,-1,-7,3,3
CCOc1ccc(C=Nn2c(-c3cccc(OC(C)C)c3)n[nH]c2=S)cc1,29*,-2,1,.,1,.,10
CCn1c(N)c(C(N)=O)sc1=S,27*,-1,2,-11,5,2,12
CCCCNC(=O)C1CCCN1C(=O)Nc1cccc(C)c1 (stereo not drawn),-1,-2,7,.,1,.,.
C#CCOCCOCCOCCNc1nc(N2CCOCC2)nc(N2CCN(C(=O)CCCCCCCCCCNC(=O)[C@@H](CCSC)n3cc(CCO)nn3)CC2)n1,6,0,1,21,1,.,.
CCc1c(O)nc(SCC(=O)Nc2ccccc2)n(-c2ccccc2C)c1=O,36*,0,4,11,2,.,20
O=C1c2cccc3c(N4CCCCC4)ccc(c23)C(=O)N1c1cccc(O)c1,10,2,-6,-1,-6,-9,.
CC(=O)c1c(C)[nH]c(=S)c(C#N)c1-c1ccc(Cl)cc1,-1,0,-4,-7,0,-5,.
CCN(CC)C(=O)CC[C@H]1CC[C@]2(CCCN(S(=O)(=O)c3ccccc3)C2)O1,1,-1,4,.,-4,.,.
Cc1ccc(-c2cc(-c3nnc(SCC(=O)N4c5ccccc5Sc5ccccc54)n3N)[nH]n2)cc1,5,-4,0,.,2,.,.
COc1cc(/C=C2/C(=O)NN(c3ccc(C)c(Cl)c3)C2=O)cc([N+](=O)[O-])c1O,28*,3,-7,-2,-2,.,16
CCCC(=O)N(Cc1cc(=O)[nH]c2ccccc12)c1ccc(C)cc1C,-6,4,7,8,2,.,.
O=C(NC1CCCCN(Cc2cccc(Cl)c2)C1=O)c1ccccc1 (stereo not drawn),2,2,-3,.,1,.,.
Cc1cc2nc(-c3ccco3)c(Cc3ccccc3C(F)(F)F)n2c(C)c1Br,36*,0,1,40*,-2,.,17
COc1ccccc1OCC(=O)Sc1ccc(C)cc1,39*,-1,7,-8,3,-5,79*
O=C(CSc1nccn(-c2ccc3c(c2)OCCO3)c1=O)Nc1ccccc1,45*,1,3,4,-3,.,24*
CC(=O)Nc1ccc(S(=O)(=O)NCC2CCN(C(=O)C(=O)c3cccs3)CC2)cc1,0,4,0,.,-1,.,.
CCOc1ccc(C2C3=C(CCCC3=O)Nc3ccc4ncccc4c32)cc1 (stereo not drawn),-6,1,-6,7,-1,6,.
Oc1cc2c(cc1O)[C@H]1c3ccc(O)c(O)c3OC[C@@]1(O)C2,43*,83*,4,10,6,.,38*
CCOc1ccc(N=c2scc(-c3ccc(OC)cc3)n2CCO)cc1,26*,0,1,0,1,-10,-1
